# From ChEMBL document CHEMBL3425482, “Structure-guided design and optimization of dipeptidyl inhibitors of norovirus 3CL protease. Structure-activity relationships and biochemical, X-ray crystallographic, cell-based, and in vivo studies” (J Med Chem, 2015)
# Test system: not listed separately
# Test: Inhibition of Norovirus recombinant 3CL protease using Edans-EPDFHLQGPEDLAK-Dabcyl as substrate for 30 mins by fluorometry
# Settings: not given
row,SMILES,IC50
1,CCOP(=O)(OCC)C(O)[C@H](C[C@@H]1CCNC1=O)NC(=O)[C@H](CC1CCCCC1)NC(=O)OCc1cccc(Br)c1 (stereo partly specified),6500 nM
2,O=C[C@H](C[C@@H]1CCNC1=O)NC(=O)[C@H](CC1CCCCC1)NC(=O)OCc1cccc(Cl)c1,100 nM
3,O=C(N[C@@H](CC1CCCCC1)C(=O)N[C@@H](C[C@@H]1CCNC1=O)C(=O)C(=O)NC1CC1)OCc1cccc(Br)c1,1500 nM
4,O=C(N[C@@H](CC1CCCCC1)C(=O)N[C@@H](C[C@@H]1CCNC1=O)C(O)S(=O)(=O)O)OCc1ccccc1Cl (stereo partly specified),700 nM
5,O=C(N[C@@H](CC1CCCCC1)C(=O)N[C@@H](C[C@@H]1CCNC1=O)C(O)S(=O)(=O)O)OCc1cccc(Cl)c1 (stereo partly specified),100 nM
6,O=C[C@H](C[C@@H]1CCNC1=O)NC(=O)[C@H](CC1CCCCC1)NC(=O)OCc1cccc(Br)c1,300 nM
7,CC(C)C[C@H](NC(=O)OCc1cccc(Cl)c1)C(=O)N[C@@H](C[C@@H]1CCNC1=O)C(=O)C(=O)NC1CC1,5500 nM
8,O=C(N[C@@H](CC1CCCCC1)C(=O)N[C@@H](C[C@@H]1CCNC1=O)C(O)S(=O)(=O)O)OCc1ccccc1 (stereo partly specified),400 nM
9,N#Cc1cccc(COC(=O)N[C@@H](CC2CCCCC2)C(=O)N[C@H](C=O)C[C@@H]2CCNC2=O)c1,> 10000 nM
10,O=C[C@H](C[C@@H]1CCNC1=O)NC(=O)[C@H](CC1CCCCC1)NC(=O)OCc1ccc(Cl)cc1,710 nM
11,O=C[C@H](C[C@@H]1CCNC1=O)NC(=O)[C@H](CC1CCCCC1)NC(=O)OCc1ccccc1Cl,800 nM
12,O=C[C@H](C[C@@H]1CCNC1=O)NC(=O)[C@H](CC1CCCCC1)NC(=O)OCc1cccc(F)c1,1200 nM
13,O=C[C@H](C[C@@H]1CCNC1=O)NC(=O)[C@@H](NC(=O)OCc1cccc(Cl)c1)C1CCCCC1,5100 nM
14,O=C[C@H](C[C@@H]1CCNC1=O)NC(=O)[C@H](CC1CCCCC1)NC(=O)OCc1ccccc1,300 nM
15,O=C(N[C@@H](CC1CCCCC1)C(=O)N[C@@H](C[C@@H]1CCNC1=O)C(=O)C(=O)NC1CC1)OCc1cccc(Cl)c1,250 nM
16,COc1ccccc1COC(=O)N[C@@H](CC1CCCCC1)C(=O)N[C@H](C=O)C[C@@H]1CCNC1=O,> 10000 nM

# Test system: Norovirus
# Test: Antiviral activity against Norovirus infected in human HG23 cells
# Format: functional, cell-based
# Settings: not given
row,SMILES,EC50
1,CCOP(=O)(OCC)C(O)[C@H](C[C@@H]1CCNC1=O)NC(=O)[C@H](CC1CCCCC1)NC(=O)OCc1cccc(Br)c1 (stereo partly specified),150 nM
2,O=C[C@H](C[C@@H]1CCNC1=O)NC(=O)[C@H](CC1CCCCC1)NC(=O)OCc1cccc(Cl)c1,20 nM
3,O=C(N[C@@H](CC1CCCCC1)C(=O)N[C@@H](C[C@@H]1CCNC1=O)C(=O)C(=O)NC1CC1)OCc1cccc(Br)c1,200 nM
4,O=C(N[C@@H](CC1CCCCC1)C(=O)N[C@@H](C[C@@H]1CCNC1=O)C(O)S(=O)(=O)O)OCc1ccccc1Cl (stereo partly specified),70 nM
5,O=C(N[C@@H](CC1CCCCC1)C(=O)N[C@@H](C[C@@H]1CCNC1=O)C(O)S(=O)(=O)O)OCc1cccc(Cl)c1 (stereo partly specified),20 nM
6,O=C[C@H](C[C@@H]1CCNC1=O)NC(=O)[C@H](CC1CCCCC1)NC(=O)OCc1cccc(Br)c1,30 nM
7,CC(C)C[C@H](NC(=O)OCc1cccc(Cl)c1)C(=O)N[C@@H](C[C@@H]1CCNC1=O)C(=O)C(=O)NC1CC1,300 nM
8,O=C(N[C@@H](CC1CCCCC1)C(=O)N[C@@H](C[C@@H]1CCNC1=O)C(O)S(=O)(=O)O)OCc1ccccc1 (stereo partly specified),60 nM
9,N#Cc1cccc(COC(=O)N[C@@H](CC2CCCCC2)C(=O)N[C@H](C=O)C[C@@H]2CCNC2=O)c1,200 nM
10,O=C[C@H](C[C@@H]1CCNC1=O)NC(=O)[C@H](CC1CCCCC1)NC(=O)OCc1ccc(Cl)cc1,80 nM
11,O=C[C@H](C[C@@H]1CCNC1=O)NC(=O)[C@H](CC1CCCCC1)NC(=O)OCc1ccccc1Cl,80 nM
12,O=C[C@H](C[C@@H]1CCNC1=O)NC(=O)[C@H](CC1CCCCC1)NC(=O)OCc1cccc(F)c1,90 nM
13,O=C[C@H](C[C@@H]1CCNC1=O)NC(=O)[C@@H](NC(=O)OCc1cccc(Cl)c1)C1CCCCC1,150 nM
14,O=C[C@H](C[C@@H]1CCNC1=O)NC(=O)[C@H](CC1CCCCC1)NC(=O)OCc1ccccc1,60 nM
15,O=C(N[C@@H](CC1CCCCC1)C(=O)N[C@@H](C[C@@H]1CCNC1=O)C(=O)C(=O)NC1CC1)OCc1cccc(Cl)c1,85 nM
16,COc1ccccc1COC(=O)N[C@@H](CC1CCCCC1)C(=O)N[C@H](C=O)C[C@@H]1CCNC1=O,100 nM

# Target: T1, Neutrophil elastase (Homo sapiens) (UniProt P08246)
# T1 sequence (whole entry): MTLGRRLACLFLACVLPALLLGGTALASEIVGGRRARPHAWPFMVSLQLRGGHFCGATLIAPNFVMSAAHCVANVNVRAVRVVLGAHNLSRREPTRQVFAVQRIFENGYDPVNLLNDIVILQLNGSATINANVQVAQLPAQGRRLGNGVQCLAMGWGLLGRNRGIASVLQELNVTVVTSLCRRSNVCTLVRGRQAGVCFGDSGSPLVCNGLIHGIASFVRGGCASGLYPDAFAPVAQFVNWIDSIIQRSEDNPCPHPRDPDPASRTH
# Test: Inhibition of human neutrophil elastase
# Settings: concentration not given here
row,SMILES,inhibition
1,CCOP(=O)(OCC)C(O)[C@H](C[C@@H]1CCNC1=O)NC(=O)[C@H](CC1CCCCC1)NC(=O)OCc1cccc(Br)c1 (stereo partly specified),63%
2,O=C[C@H](C[C@@H]1CCNC1=O)NC(=O)[C@H](CC1CCCCC1)NC(=O)OCc1cccc(Cl)c1,15%
3,O=C[C@H](C[C@@H]1CCNC1=O)NC(=O)[C@H](CC1CCCCC1)NC(=O)OCc1cccc(Br)c1,26.5%

# Species: Homo sapiens
# Test: Inhibition of chymotrypsin (unknown origin)
# Settings: concentration not given here
row,SMILES,inhibition
1,CCOP(=O)(OCC)C(O)[C@H](C[C@@H]1CCNC1=O)NC(=O)[C@H](CC1CCCCC1)NC(=O)OCc1cccc(Br)c1 (stereo partly specified),0%
2,O=C[C@H](C[C@@H]1CCNC1=O)NC(=O)[C@H](CC1CCCCC1)NC(=O)OCc1cccc(Cl)c1,0%
3,O=C[C@H](C[C@@H]1CCNC1=O)NC(=O)[C@H](CC1CCCCC1)NC(=O)OCc1cccc(Br)c1,0%

# Species: Bos taurus
# Test: Inhibition of bovine trypsin
# Settings: concentration not given here
row,SMILES,inhibition
1,CCOP(=O)(OCC)C(O)[C@H](C[C@@H]1CCNC1=O)NC(=O)[C@H](CC1CCCCC1)NC(=O)OCc1cccc(Br)c1 (stereo partly specified),1%
2,O=C[C@H](C[C@@H]1CCNC1=O)NC(=O)[C@H](CC1CCCCC1)NC(=O)OCc1cccc(Cl)c1,5%
3,O=C[C@H](C[C@@H]1CCNC1=O)NC(=O)[C@H](CC1CCCCC1)NC(=O)OCc1cccc(Br)c1,0%

# Target: Prothrombin (Homo sapiens) (UniProt P00734)
# Test: Inhibition of human thrombin after 10 mins incubation by chromogenic substrate hydrolysis assay
# Settings: not given
row,SMILES,inhibition
1,CCOP(=O)(OCC)C(O)[C@H](C[C@@H]1CCNC1=O)NC(=O)[C@H](CC1CCCCC1)NC(=O)OCc1cccc(Br)c1 (stereo partly specified),0%
2,O=C[C@H](C[C@@H]1CCNC1=O)NC(=O)[C@H](CC1CCCCC1)NC(=O)OCc1cccc(Cl)c1,0%
3,O=C[C@H](C[C@@H]1CCNC1=O)NC(=O)[C@H](CC1CCCCC1)NC(=O)OCc1cccc(Br)c1,0%

# Target: Coagulation factor X (Homo sapiens) (UniProt P00742)
# Sequence (P00742 41-179 limits assumed): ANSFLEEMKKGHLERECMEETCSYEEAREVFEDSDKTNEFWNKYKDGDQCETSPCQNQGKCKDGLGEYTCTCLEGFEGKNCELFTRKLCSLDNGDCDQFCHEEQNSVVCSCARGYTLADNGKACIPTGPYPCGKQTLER
# Sequence (P00742 235-488 limits assumed): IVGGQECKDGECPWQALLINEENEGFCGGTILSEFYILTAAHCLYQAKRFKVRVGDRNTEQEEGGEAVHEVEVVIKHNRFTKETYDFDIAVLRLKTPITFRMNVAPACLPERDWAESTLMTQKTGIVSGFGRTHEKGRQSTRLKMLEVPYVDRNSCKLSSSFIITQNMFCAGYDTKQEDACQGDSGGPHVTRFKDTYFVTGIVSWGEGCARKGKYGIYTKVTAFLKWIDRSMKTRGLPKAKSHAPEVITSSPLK
# Test: Inhibition of human factor 10a using Pefachrome-tPA substrate
# Settings: concentration not given here
row,SMILES,inhibition
1,CCOP(=O)(OCC)C(O)[C@H](C[C@@H]1CCNC1=O)NC(=O)[C@H](CC1CCCCC1)NC(=O)OCc1cccc(Br)c1 (stereo partly specified),6%
2,O=C[C@H](C[C@@H]1CCNC1=O)NC(=O)[C@H](CC1CCCCC1)NC(=O)OCc1cccc(Cl)c1,1%
3,O=C[C@H](C[C@@H]1CCNC1=O)NC(=O)[C@H](CC1CCCCC1)NC(=O)OCc1cccc(Br)c1,0%

# Target: Plasminogen (Homo sapiens) (UniProt P00747)
# Sequence (P00747 97-580 limits assumed): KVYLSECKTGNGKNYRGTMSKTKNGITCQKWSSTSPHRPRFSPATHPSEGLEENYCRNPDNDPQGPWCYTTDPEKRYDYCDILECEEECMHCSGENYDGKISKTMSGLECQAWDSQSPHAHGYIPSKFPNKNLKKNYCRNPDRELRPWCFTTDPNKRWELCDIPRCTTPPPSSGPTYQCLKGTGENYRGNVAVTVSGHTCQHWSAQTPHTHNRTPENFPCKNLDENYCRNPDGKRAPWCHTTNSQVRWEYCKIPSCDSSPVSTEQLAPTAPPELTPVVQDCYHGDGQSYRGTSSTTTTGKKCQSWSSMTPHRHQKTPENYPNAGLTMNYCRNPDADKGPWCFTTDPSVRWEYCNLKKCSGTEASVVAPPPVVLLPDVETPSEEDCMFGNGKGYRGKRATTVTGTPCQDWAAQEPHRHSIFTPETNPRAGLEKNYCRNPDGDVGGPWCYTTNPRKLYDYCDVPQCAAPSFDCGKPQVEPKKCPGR
# Sequence (P00747 581-810 limits assumed): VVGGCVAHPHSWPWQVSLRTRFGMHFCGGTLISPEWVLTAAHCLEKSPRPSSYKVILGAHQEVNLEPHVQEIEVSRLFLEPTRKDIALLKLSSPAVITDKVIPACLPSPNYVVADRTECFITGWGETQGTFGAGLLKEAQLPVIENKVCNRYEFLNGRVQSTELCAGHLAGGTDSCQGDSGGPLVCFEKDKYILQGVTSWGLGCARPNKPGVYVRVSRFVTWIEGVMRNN
# Test: Inhibition of plasmin (unknown origin)
# Settings: concentration not given here
row,SMILES,inhibition
1,CCOP(=O)(OCC)C(O)[C@H](C[C@@H]1CCNC1=O)NC(=O)[C@H](CC1CCCCC1)NC(=O)OCc1cccc(Br)c1 (stereo partly specified),13%
2,O=C[C@H](C[C@@H]1CCNC1=O)NC(=O)[C@H](CC1CCCCC1)NC(=O)OCc1cccc(Cl)c1,0%
3,O=C[C@H](C[C@@H]1CCNC1=O)NC(=O)[C@H](CC1CCCCC1)NC(=O)OCc1cccc(Br)c1,7%

# Target: T2, Carboxypeptidase A1 (Homo sapiens) (UniProt P15085)
# T2 sequence (whole entry): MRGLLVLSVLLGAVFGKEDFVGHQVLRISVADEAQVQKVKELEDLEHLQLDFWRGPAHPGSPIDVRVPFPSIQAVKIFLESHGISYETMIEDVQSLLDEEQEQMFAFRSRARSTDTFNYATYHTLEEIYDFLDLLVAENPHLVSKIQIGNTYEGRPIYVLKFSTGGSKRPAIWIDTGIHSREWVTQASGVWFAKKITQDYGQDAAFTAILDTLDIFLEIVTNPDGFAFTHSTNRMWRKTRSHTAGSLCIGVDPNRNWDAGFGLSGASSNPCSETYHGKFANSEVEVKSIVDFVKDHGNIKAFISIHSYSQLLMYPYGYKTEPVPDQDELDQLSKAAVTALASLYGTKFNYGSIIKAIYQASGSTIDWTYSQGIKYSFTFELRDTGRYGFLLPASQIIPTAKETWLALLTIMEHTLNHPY
# Test: Inhibition of carboxypeptidase A (unknown origin)
# Settings: concentration not given here
row,SMILES,inhibition
1,CCOP(=O)(OCC)C(O)[C@H](C[C@@H]1CCNC1=O)NC(=O)[C@H](CC1CCCCC1)NC(=O)OCc1cccc(Br)c1 (stereo partly specified),0%
2,O=C[C@H](C[C@@H]1CCNC1=O)NC(=O)[C@H](CC1CCCCC1)NC(=O)OCc1cccc(Cl)c1,12%
3,O=C[C@H](C[C@@H]1CCNC1=O)NC(=O)[C@H](CC1CCCCC1)NC(=O)OCc1cccc(Br)c1,11.6%

# Test system: not listed separately
# Test: Antiviral activity against Murine norovirus 1 infected in mouse RAW264.7 cells assessed as inhibition of viral replication
# Format: functional, cell-based
# Settings: not given
# How it was run: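 RAW264.7 mouse macrophages were kept in DMEM with 2–5% FBS. Serially diluted compound (DMSO ≤0.5%) was added to confluent monolayers. Cells were infected immediately with MNV-1 at MOI 0.05–0.1 and held 48 h at 37 °C. After freeze-thaw, virus titres were read by TCID50. EC50 came from nonlinear variable-slope regression of inhibition versus log concentration.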
row,SMILES,EC50
1,O=C[C@H](C[C@@H]1CCNC1=O)NC(=O)[C@H](CC1CCCCC1)NC(=O)OCc1cccc(Cl)c1,80 nM

# Test system: not listed separately
# Test: Antiviral activity against Murine norovirus 1 infected in Balb/c mouse assessed as reduction in viral titers in small intestine at 10 mg/kg, ip twice daily started 4 hrs prior to infection measured after 72 hrs post infection
# Settings: route intraperitoneal
row,SMILES,fold change (FC)
1,O=C[C@H](C[C@@H]1CCNC1=O)NC(=O)[C@H](CC1CCCCC1)NC(=O)OCc1cccc(Cl)c1,42.12

# Test system: not listed separately
# Test: Antiviral activity against Murine norovirus 1 infected in Balb/c mouse assessed as reduction in viral titers in large intestine at 10 mg/kg, ip twice daily started 4 hrs prior to infection measured after 72 hrs post infection
# Settings: route intraperitoneal
row,SMILES,fold change (FC)
1,O=C[C@H](C[C@@H]1CCNC1=O)NC(=O)[C@H](CC1CCCCC1)NC(=O)OCc1cccc(Cl)c1,7.98
